Common to all, as to type: functional
What all share (details): route intraperitoneal

The test system of test [1] is Mus musculus. Put plainly: Clastogenic effect on C57BL mouse assessed as mitotic index in bone marrow cells at 3.5 mg/kg, ip after 24 hrs. Put shortly: (§1)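 Inbred male and female C57Bl mice (20.0 ± 1.5 g), groups of 3 males + 3 females, 5 controls given 0.9% NaCl. Single i.p. dose. Colchicine 40 mg/kg i.p. 1 h before femoral bone marrow harvest. Cells in 0.075 M KCl for 20 min at 37 °C, fixed in methanol–acetic acid (3:1), stained with 5% Giemsa. At least 50 metaphases scored per animal for breaks, fragments, centromere/centromeric and telomere/telomeric fusions. Mitotic index from 1500 cells per animal. Group mean ± SE.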

Test [2] concerns Mus musculus. Put plainly: Clastogenic effect on C57BL mouse assessed as number of metaphase chromosomal centromere/centromeric fusion in bone marrow cells at 3.5 mg/kg, ip after 24 hrs. The essentials: as §1
Test [3] relates to Mus musculus. Put plainly: Clastogenic effect on C57BL mouse assessed as number of metaphase chromosomal breaks in bone marrow cells at 3.5 mg/kg, ip after 24 hrs. Put shortly: as §1
The test system of test [4] is Mus musculus. Put plainly: Clastogenic effect on C57BL mouse assessed as bone marrow cells with abberation at 3.5 mg/kg, ip after 24 hrs. The essentials:
as §1

For test [5], the system named is Mus musculus. Put plainly: Clastogenic effect on C57BL mouse assessed as number of metaphase chromosome telomere/telomeric fusion in bone marrow cells at 3.5 mg/kg, ip after 24 hrs. Put shortly: as §1
For test [6], the system named is Mus musculus. Put plainly: Clastogenic effect on C57BL mouse assessed as number of metaphase chromosomal fragments in bone marrow cells at 3.5 mg/kg, ip after 24 hrs. Put shortly: as §1

Consider `CO[C@@]12[C@H](COC(N)=O)C3=C(C(=O)C(C)=C(N)C3=O)N1C[C@@H]1N[C@@H]12` [MITOMYCIN], for which the Activity with Mus musculus [1] stood at 5.49%; with Mus musculus [2], 11; in the test on Mus musculus [3], 10; in the test on Mus musculus [4], 46.67%; with Mus musculus [5], 0; in the test on Mus musculus [6], 13.
